Experimental data from different studies.
Compare with care: the assays were run in different laboratories.

C[C@]12CC[C@H]3[C@@H](CCC4=CC(=O)CC[C@@]43C)[C@@H]1CC[C@@H]2O
hepatocyte CLint (metabolic stability; Sprague-Dawley rat, hepatocytes; 1 µM): 240 µL/min/10⁶ cells

Cn1nccc1[C@]1(CNC(=O)c2ccc(F)c(F)c2-c2ccc(C(F)(F)F)cc2)NC(=O)NC1=O
chromatographic logD (HPLC; pH 7.5): 2.3

COc1ccc2c(c1)[C@]13CCCC[C@@H]1[C@H](C2)N(C)CC3
hepatocyte CLint (metabolic stability; Sprague-Dawley rat, hepatocytes; 0.5 µM, pH 7.4): 97 µL/min/10⁶ cells

CONC(=O)[C@H]1[C@@H](O)[C@@]2(O)c3c(OC)cc(OC)cc3O[C@@]2(c2ccc(OC)cc2)[C@@H]1c1ccccc1
microsomal CLint (metabolic stability; rat, liver microsomes): 23.8 µL/min/mg

COc1ccsc1CNCC[C@@]1(c2ccccn2)CCOC2(CCCC2)C1
clearance (human, plasma; intravenous, 1.5 mg, single dose, infusion): 721 mL/min

COc1ccc([C@@]23Oc4cc(OC)cc(OC)c4[C@@]24NC(C)=N[C@@]4(O)[C@H](C(=O)N(C)OC)[C@H]3c2ccccc2)cc1
microsomal CLint (metabolic stability; rat, liver microsomes): 12.2 µL/min/mg

CNC(C)Cc1ccc2nsnc2c1 (stereo not drawn)
microsomal CLint (metabolic stability; human, liver microsomes; 0.5 µM): 13.1 µL/min/mg

O=C1NC(=O)[C@](CNC(=O)c2cnn(-c3ccccc3)n2)(C2CC2)N1
chromatographic logD (HPLC; pH 7.5): 1.8

Cc1ncc2n1-c1ccc(Cl)cc1C(c1ccccc1F)=NC2
hepatocyte CLint (metabolic stability; Sprague-Dawley rat, hepatocytes; 0.5 µM, pH 7.4): 160 µL/min/10⁶ cells
